Here are results for 13 compounds from ChEMBL document CHEMBL1833940, “Discovery of 3-(2,6-dichloro-3,5-dimethoxy-phenyl)-1-{6-[4-(4-ethyl-piperazin-1-yl)-phenylamino]-pyrimidin-4-yl}-1-methyl-urea (NVP-BGJ398), a potent and selective inhibitor of the fibroblast growth factor receptor family of receptor tyrosine kinase” (J Med Chem, 2011).

For one experiment, the system named is BaF3. Kind of experiment: Antiproliferative activity against mouse BAF3 cell line transformed with TEL-FGFR3 construct after 48 hrs by luciferase bioluminescent assay. The conditions noted are these: BaF3, 48 h. The format is functional, cell-based. In short, it runs like this:
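IL-3-independent BaF3 or BaF3 Tel-TK cells were grown in RPMI-1640 with 10% FBS and seeded at 4250 cells/well in 384-well plates. Compound serially diluted in DMSO was pin-transferred, followed by 48 h at 37 °C, 5% CO2. Viability was read by Bright-Glo luciferase luminescence.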

The target in the next experiment is Cytochrome P450 2C19 (Homo sapiens, UniProt P33261). Kind of experiment: Inhibition of CYP2C19 using CEC as substrate. The class given is ADME. In short, it runs like this: (§1)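 Human CYP450 inhibition was measured with isoform-specific fluorogenic probe substrates: CEC for 1A2 and 2C19, MFC for 2C9, AMMC for 2D6. Incubation was at 37 °C with an NADPH-regenerating system in 384-well format. Metabolite was quantified by fluorescence, and IC50 was obtained by curve fitting.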
Chain of Cytochrome P450 2C19 (P33261 whole entry, canonical isoform): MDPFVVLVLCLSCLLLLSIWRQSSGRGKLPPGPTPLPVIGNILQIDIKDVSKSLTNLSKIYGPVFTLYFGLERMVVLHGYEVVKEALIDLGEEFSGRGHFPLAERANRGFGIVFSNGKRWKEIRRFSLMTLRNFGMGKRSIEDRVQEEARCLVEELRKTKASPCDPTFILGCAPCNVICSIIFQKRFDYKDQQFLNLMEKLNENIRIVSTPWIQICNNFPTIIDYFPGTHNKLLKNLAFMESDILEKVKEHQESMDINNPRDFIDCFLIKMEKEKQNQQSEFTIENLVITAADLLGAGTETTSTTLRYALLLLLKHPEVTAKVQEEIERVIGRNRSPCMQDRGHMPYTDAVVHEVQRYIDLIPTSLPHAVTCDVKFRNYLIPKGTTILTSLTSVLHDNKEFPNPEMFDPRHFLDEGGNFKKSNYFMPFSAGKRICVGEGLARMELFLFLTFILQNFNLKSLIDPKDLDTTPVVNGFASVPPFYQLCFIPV

Experiment [1] has as its target T1, Cytochrome P450 3A4 (Homo sapiens, UniProt P08684). Kind of experiment: Inhibition of CYP3A4 using BFC as substrate.
Experiment [2] has as its target T1, Cytochrome P450 3A4. The experiment can be described thus: Inhibition of CYP3A4 using DBF as substrate.
Another experiment addresses Cytochrome P450 2C9 (Homo sapiens, UniProt P11712). Kind of experiment: Inhibition of CYP2C9 using MFC as substrate. The format is ADME. In short, it runs like this:
as §1

A further experiment deals with Cytochrome P450 2D6 (Homo sapiens, UniProt P10635). Kind of experiment: Inhibition of CYP2D6 using AMMC as substrate. The class given is ADME. In short, it runs like this:
as §1

The target in another experiment is T2, Cytochrome P450 1A2 (Homo sapiens, UniProt P05177).
T2 sequence (P05177 whole entry): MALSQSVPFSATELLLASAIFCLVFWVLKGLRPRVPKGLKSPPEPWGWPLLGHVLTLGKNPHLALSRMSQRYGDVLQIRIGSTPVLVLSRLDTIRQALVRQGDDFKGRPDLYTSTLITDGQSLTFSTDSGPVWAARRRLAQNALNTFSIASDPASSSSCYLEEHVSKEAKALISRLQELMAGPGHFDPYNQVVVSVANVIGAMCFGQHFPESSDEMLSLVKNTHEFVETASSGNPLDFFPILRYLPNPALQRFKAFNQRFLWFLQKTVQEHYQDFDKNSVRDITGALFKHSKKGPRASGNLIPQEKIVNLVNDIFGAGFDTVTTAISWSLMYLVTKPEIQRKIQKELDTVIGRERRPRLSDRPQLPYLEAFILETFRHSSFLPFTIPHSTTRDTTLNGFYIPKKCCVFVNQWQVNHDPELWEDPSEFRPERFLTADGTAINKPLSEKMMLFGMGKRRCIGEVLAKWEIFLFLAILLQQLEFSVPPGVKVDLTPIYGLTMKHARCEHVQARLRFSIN
The experiment can be described thus: Inhibition of CYP1A2 using CEC as substrate. The class given is ADME. In short, it runs like this: as §1

Chain of Cytochrome P450 2D6 (P10635 whole entry): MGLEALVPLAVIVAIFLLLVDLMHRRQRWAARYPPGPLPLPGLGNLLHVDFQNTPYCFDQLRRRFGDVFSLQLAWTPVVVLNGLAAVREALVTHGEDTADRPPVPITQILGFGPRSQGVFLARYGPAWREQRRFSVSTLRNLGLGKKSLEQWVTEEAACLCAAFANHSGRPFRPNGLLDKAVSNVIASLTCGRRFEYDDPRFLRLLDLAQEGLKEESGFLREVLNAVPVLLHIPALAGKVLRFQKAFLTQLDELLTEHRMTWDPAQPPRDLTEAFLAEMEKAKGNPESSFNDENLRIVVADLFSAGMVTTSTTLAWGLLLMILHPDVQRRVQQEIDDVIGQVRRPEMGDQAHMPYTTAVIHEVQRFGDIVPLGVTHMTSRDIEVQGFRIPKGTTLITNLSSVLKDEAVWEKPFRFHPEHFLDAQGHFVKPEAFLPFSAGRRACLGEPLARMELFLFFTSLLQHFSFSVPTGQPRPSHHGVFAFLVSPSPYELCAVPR
T1 sequence (P08684 whole entry): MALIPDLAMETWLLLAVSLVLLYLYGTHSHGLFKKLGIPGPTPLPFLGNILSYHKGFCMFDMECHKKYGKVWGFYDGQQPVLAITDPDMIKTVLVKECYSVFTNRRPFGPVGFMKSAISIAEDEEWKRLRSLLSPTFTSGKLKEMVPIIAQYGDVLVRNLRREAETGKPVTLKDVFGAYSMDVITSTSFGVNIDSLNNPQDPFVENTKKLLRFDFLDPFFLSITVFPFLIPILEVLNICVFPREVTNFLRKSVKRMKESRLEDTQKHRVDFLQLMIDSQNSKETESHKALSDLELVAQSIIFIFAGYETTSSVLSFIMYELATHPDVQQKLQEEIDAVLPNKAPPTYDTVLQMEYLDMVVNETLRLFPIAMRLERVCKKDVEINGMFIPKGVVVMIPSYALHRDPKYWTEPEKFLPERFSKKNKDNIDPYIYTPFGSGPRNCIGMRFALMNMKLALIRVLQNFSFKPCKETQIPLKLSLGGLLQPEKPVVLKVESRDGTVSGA
Chain of Cytochrome P450 2C9 (P11712 whole entry): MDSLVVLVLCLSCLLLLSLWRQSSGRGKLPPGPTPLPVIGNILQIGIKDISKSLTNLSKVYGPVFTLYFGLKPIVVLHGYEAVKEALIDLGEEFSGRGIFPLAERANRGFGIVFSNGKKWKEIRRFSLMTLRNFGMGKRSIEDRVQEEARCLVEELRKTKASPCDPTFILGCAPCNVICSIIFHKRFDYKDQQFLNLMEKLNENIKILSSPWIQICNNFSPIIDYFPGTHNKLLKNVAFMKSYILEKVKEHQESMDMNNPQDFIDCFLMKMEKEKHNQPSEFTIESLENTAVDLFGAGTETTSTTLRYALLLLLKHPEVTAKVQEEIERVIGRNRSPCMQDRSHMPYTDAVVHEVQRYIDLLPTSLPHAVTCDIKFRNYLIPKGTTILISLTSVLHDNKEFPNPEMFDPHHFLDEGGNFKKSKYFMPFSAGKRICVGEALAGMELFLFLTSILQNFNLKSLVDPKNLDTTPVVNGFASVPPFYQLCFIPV

`CCN(C(=O)Nc1cc(OC)cc(OC)c1Cl)c1cc(Nc2ccc(N3CCN(C)CC3)cc2)ncn1` yielded an IC50 in the experiment on BaF3 of 750 nM.
`COc1cc(NC(=O)N(C)c2cc(Nc3ccc(N4CCN(C)CC4)cc3)ncn2)cc(OC)c1` registered an IC50 in the experiment with BaF3 of 1510 nM.
Still for that read-out and setting: for `COc1cc(NC(=O)N(C)c2cc(Nc3ccc(N4CCN(C)CC4)cc3)ncn2)c(Cl)c(OC)c1` the value was 635 nM.
On the same count and under the same terms, with `COc1cc(NC(=O)Nc2cc(Nc3ccc(N4CCN(C)CC4)cc3)ncn2)c(Cl)c(OC)c1` the figure was 832 nM.
The same measure, in the same setting: with `COc1ccc(Cl)c(NC(=O)Nc2cc(Nc3ccc(N4CCN(C)CC4)cc3)ncn2)c1` the figure was 2220 nM.
For `COc1ccc(Cl)c(NC(=O)Nc2cc(Nc3ccc(N4CCN(C)CC4)cc3)ncn2)c1Cl`, the IC50 in the experiment on BaF3 worked out at 126 nM.
In the experiment on BaF3, `COc1ccc(Cl)c(NC(=O)N(C)c2cc(Nc3ccc(N4CCN(C)CC4)cc3)ncn2)c1Cl` displayed an IC50 of 118 nM.
Take `COc1cc(OC)c(Cl)c(NC(=O)N(C)c2cc(Nc3cccc(N4CCN(C)CC4)c3)ncn2)c1Cl`: the IC50 on Cytochrome P450 2C19 was 900 nM; with BaF3, 2 nM; against Cytochrome P450 3A4 [1], 1100 nM; on Cytochrome P450 3A4 [2] it was > 10000 nM; against Cytochrome P450 2C9, 1700 nM; on Cytochrome P450 2D6, > 10000 nM. In addition, at Cytochrome P450 1A2, the IC50 is > 10000 nM.
Consider `COc1cc(OC)c(Cl)c(NC(=O)N(C)c2cc(Nc3ccc(OCCN4CCCC4)cc3)ncn2)c1Cl`, for which the IC50 against Cytochrome P450 2C19 is > 10000 nM; with BaF3 it was 28 nM; on Cytochrome P450 3A4 [1] it was > 10000 nM; against Cytochrome P450 3A4 [2], 2500 nM; on Cytochrome P450 2C9, > 10000 nM; on Cytochrome P450 2D6, > 10000 nM. Moreover, the IC50 against Cytochrome P450 1A2 was > 10000 nM.
With `COc1cc(OC)c(Cl)c(NC(=O)N(C)c2cc(Nc3ccc(CCCN(C)C)cc3)ncn2)c1Cl`, the IC50 at Cytochrome P450 2C19 was 3600 nM; in the experiment with BaF3, 27 nM; at Cytochrome P450 3A4 [1] it was 1000 nM; on Cytochrome P450 3A4 [2], > 10000 nM; at Cytochrome P450 2C9 it was > 10000 nM; against Cytochrome P450 2D6, > 10000 nM. The IC50 against Cytochrome P450 1A2 is > 10000 nM.
Consider `CCN1CCC(c2ccc(Nc3cc(N(C)C(=O)Nc4c(Cl)c(OC)cc(OC)c4Cl)ncn3)cc2)CC1`, for which the IC50 against Cytochrome P450 2C19 is 1100 nM; with BaF3 it was 14 nM; on Cytochrome P450 3A4 [1], 1200 nM; on Cytochrome P450 3A4 [2], 6000 nM; against Cytochrome P450 2C9, 4000 nM; against Cytochrome P450 2D6, > 10000 nM. In addition, the IC50 against Cytochrome P450 1A2 is > 10000 nM.
Turning to `COc1cc(OC)c(Cl)c(NC(=O)N(C)c2cc(Nc3cccc(CN4CCN(C)CC4)c3)ncn2)c1Cl`, the IC50 against Cytochrome P450 2C19 is 300 nM; with BaF3, 14 nM; at Cytochrome P450 3A4 [1], 500 nM; at Cytochrome P450 3A4 [2], > 10000 nM; against Cytochrome P450 2C9, > 10000 nM; against Cytochrome P450 2D6, > 10000 nM. Moreover, the IC50 at Cytochrome P450 1A2 stood at 7000 nM.
As for `COc1cc(OC)c(Cl)c(NC(=O)N(C)c2cc(Nc3cccc(CN(C)C)c3)ncn2)c1Cl`, the IC50 is 1400 nM against Cytochrome P450 2C19; 11 nM in the experiment on BaF3; > 10000 nM against Cytochrome P450 2C9; > 10000 nM against Cytochrome P450 2D6; > 10000 nM at Cytochrome P450 1A2.
